Measurements as given in ChEMBL document CHEMBL1142860, “Potent antitubulin tumor cell cytotoxins based on 3-aroyl indazoles” (J Med Chem, 2007).

What was measured:
NCI-H460 = assay: Inhibition of proliferation of human H460 cells; assay type: functional, cell-based
How it was run: (§1)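 Cells in exponential growth seeded at 4000–6000 per well, held 24 h at 37 °C, 5% CO2 before compound; T0 population read by AlamarBlue at time of addition. Compounds in DMSO diluted into complete medium; 72 h exposure at 37 °C, 5% CO2. Viable cells quantified with AlamarBlue; IC50 as 50% growth inhibition; triplicate.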

HCT-15 = assay: Antiproliferative activity against drug resistant HCT15 cell line expressing MDR1 by Alamar Blue assay; assay type: functional, cell-based; settings: Homo sapiens; how it was run: as §1
ACHN = assay: Antiproliferative activity against drug resistant ACHN cell line expressing MDR1 by Alamar Blue assay; assay type: functional, cell-based; settings: Homo sapiens; how it was run: as §1
[1] = Antiproliferative activity against drug sensitive Messa cell line by Alamar Blue assay; assay type: functional, cell-based; settings: Homo sapiens, MES-SA; how it was run: as §1
[2] = Antiproliferative activity against drug resistant Messa/DX5 cell line expressing MDR1 by Alamar Blue assay; assay type: functional, cell-based; settings: Homo sapiens, MES-SA/Dx5; how it was run: as §1
NCI-H69 = assay: Antiproliferative activity against drug sensitive NCI-H69 cell line by Alamar Blue assay; assay type: functional, cell-based; settings: Homo sapiens; how it was run: as §1
H69AR = assay: Antiproliferative activity against drug resistant H69AR cell line expressing MRP1 by Alamar Blue assay; assay type: functional, cell-based; settings: Homo sapiens; how it was run: as §1
HT-29 = assay: Cytotoxicity against human HT29 cells; assay type: cell-based
How it was run: (§2)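 Exponentially growing cells seeded at 4000–6000 per well and incubated 24 h (37 °C, 5% CO₂) before dosing. Cell population at time of drug addition (T₀) measured by AlamarBlue. Compounds dissolved in DMSO, diluted in complete medium, and exposed for 72 h. Viable cells quantified by AlamarBlue. IC₅₀ is 50% growth inhibition. Assays run in triplicate.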

PC-3 = assay: Cytotoxicity against human PC3 cells; assay type: cell-based; how it was run: as §2
HeLa = assay: Cytotoxicity against human HeLa cells; assay type: cell-based; how it was run: as §1
[3] = (§3) Displacement of [3H]colchicine from tubulin in bovine brain at 500 nM; parameters: species or system Bos taurus
How it was run: (§4)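 Purified tubulin (bovine brain, HeLa or MCF-7 source) preincubated with compound 10 min at 37 °C, then [3H]colchicine added and incubated a further 30 min at 37 °C. Samples spotted on DE81 filters, washed three times to remove unbound label; bound [3H]colchicine counted by scintillation.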

Bos taurus = species on record: Bos taurus; assay: as §3; how it was run: as §4
Tubulin [4] = assay: Displacement of [3H]colchicine from tubulin in HeLa cells; assay type: cell-based, Homo sapiens; how it was run: as §4
Tubulin [5] = assay: Displacement of [3H]colchicine from tubulin in MCF7 cells; assay type: cell-based, Homo sapiens; how it was run: as §4
[6] = Inhibition of bovine tubulin polymerization; parameters: species or system Bos taurus
How it was run: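 Purified bovine tubulin incubated with compound in buffer with 10% glycerol using a commercial kit; microtubule formation followed as rise in fluorescence intensity of the reaction mixture; IC50 from concentration-dependent inhibition.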

| SMILES | IC50 (NCI-H460) [nM] | IC50 (HCT-15) [nM] | IC50 (ACHN) [nM] | IC50 (NCI-H69) [nM] | IC50 [1] [nM] | IC50 [2] [nM] | IC50 (H69AR) [nM] | other results |
| --- | --- | --- | --- | --- | --- | --- | --- | --- |
| COc1cc(C(=O)c2n[nH]c3c(/C=C\CO)c(OC)ccc23)cc(OC)c1OC | 13 |  |  |  |  |  |  |  |
| COc1cc2c(c(OC)c1OC)-c1ccc(OC)c(=O)cc1[C@@H](NC(C)=O)CC2 [COLCHICINE] |  | 100 | 39.8 |  | 6.3 | 63 |  |  |
| CC(=O)O[C@H]1C(=O)[C@@]2(C)[C@H]([C@H](OC(=O)c3ccccc3)[C@]3(O)C[C@H](OC(=O)[C@H](O)[C@@H](NC(=O)c4ccccc4)c4ccccc4)C(C)=C1C3(C)C)[C@]1(OC(C)=O)CO[C@@H]1C[C@@H]2O [PACLITAXEL] |  | 79.4 | 25 | 1.9 | 1.6 | > 1000 | 2.5 |  |
| C#Cc1c(OC)ccc2c(C(=O)c3cc(OC)c(OC)c(OC)c3)n[nH]c12 | 3 |  | 1.6 | 2.5 | 1.9 | 3.9 | 2.2 | IC50 (HT-29): 1.7 nM; IC50 (PC-3): 3 nM; IC50 (HeLa): 2.3 nM |
| COc1cc(C(=O)c2n[nH]c3c(C#CC(C)(C)O)c(OC)ccc23)cc(OC)c1OC | 195 |  |  |  |  |  |  |  |
| COc1cccc2c1C(=O)c1c(O)c3c(c(O)c1C2=O)C[C@@](O)(C(C)=O)C[C@@H]3O[C@H]1C[C@H](N)[C@H](O)[C@H](C)O1 [DAUNORUBICIN] |  | > 400 | 63 | 100 | 20 | > 400 | > 1000 |  |
| CC[C@]1(O)C[C@@H]2CN(CCc3c([nH]c4ccccc34)[C@@](C(=O)OC)(c3cc4c(cc3OC)N(C)[C@H]3[C@@](O)(C(=O)OC)[C@H](OC(C)=O)[C@]5(CC)C=CCN6CC[C@]43[C@@H]65)C2)C1 [VINBLASTINE] |  | 79.4 | 25 | 1.6 | 1.6 | 8.9 | 1.6 |  |
| COc1cc(C(=O)c2n[nH]c3c(CCCO)c(OC)ccc23)cc(OC)c1OC | 283 |  |  |  |  |  |  |  |
| COc1ccc(/C=C\c2cc(OC)c(OC)c(OC)c2)cc1O [COMBRETASTATIN A4] | 10 | 2.5 | 1.6 | 1.7 | 1.6 | 1.4 | 2.5 | IC50 (HT-29): > 1000 nM; IC50 (PC-3): 3.2 nM; IC50 (HeLa): 2.7 nM |

Continued, in another order:

| IC50 (NCI-H460) [nM] | IC50 (HCT-15) [nM] | IC50 (ACHN) [nM] | IC50 (NCI-H69) [nM] | SMILES | IC50 [1] [nM] | IC50 [2] [nM] | IC50 (H69AR) [nM] | other results |
| --- | --- | --- | --- | --- | --- | --- | --- | --- |
| 14 |  |  |  | COc1cc(C(=O)c2n[nH]c3c(C#C[C@H](C)O)c(OC)ccc23)cc(OC)c1OC |  |  |  |  |
| 8 |  |  |  | COc1cc(C(=O)c2n[nH]c3c(C#CCCCO)c(OC)ccc23)cc(OC)c1OC |  |  |  |  |
| 247 |  |  |  | COc1cc(C(=O)c2n[nH]c3c(C#CCN)c(OC)ccc23)cc(OC)c1OC |  |  |  |  |
| 16 |  |  |  | COc1ccc2c(C(=O)c3cc(OC)c(OC)c(OC)c3)c[nH]c2c1 |  |  |  |  |
| 1 | 1.9 | 1.6 | 1.6 | CC#Cc1c(OC)ccc2c(C(=O)c3cc(OC)c(OC)c(OC)c3)n[nH]c12 | 1.6 | 1.9 | 2.5 | IC50 (HT-29): 3 nM; IC50 (PC-3): 1.1 nM; IC50 (HeLa): 0.9 nM |
| 14 |  |  |  | COc1cc(C(=O)c2n[nH]c3c(C#CCCO)c(OC)ccc23)cc(OC)c1OC |  |  |  |  |
| 8 | 1.9 | 1.6 | 1.6 | COc1cc(C(=O)c2n[nH]c3c(C#CCO)c(OC)ccc23)cc(OC)c1OC | 1.7 | 1.8 | 2.6 | IC50 [3]: 500 nM; Activity (Bos taurus): 70%; IC50 (Tubulin [4]): 46 nM; IC50 (Tubulin [5]): 240 nM; IC50 [6]: 6 µM; IC50 (HT-29): 1 nM; IC50 (PC-3): 1 nM; IC50 (HeLa): 0.8 nM |
| 29 |  |  |  | COc1cc(C(=O)c2n[nH]c3c(C#C[C@@H](C)O)c(OC)ccc23)cc(OC)c1OC |  |  |  |  |
| > 1000 |  |  |  | CC#Cc1c(OC)ccc2c(C(=O)c3cc(OC)c(OC)c(OC)c3)c[nH]c12 |  |  |  |  |
